The values that follow come from ChEMBL document CHEMBL1153998, “Discovery and structure-activity study of a novel benzoxaborole anti-inflammatory agent (AN2728) for the potential topical treatment of psoriasis and atopic dermatitis” (Bioorg Med Chem Lett, 2009).

The IC50 is the concentration that gives 50% inhibition.

In series [1] the target is T1, Phosphodiesterase 4 (Homo sapiens, UniProt P27815+Q08499+Q07343+Q08493). The series is described as follows: Inhibition of PDE4 in human U937 cells assessed as accumulation of [3H]adenosine by scintillation counting. The series is classed as cell-based. The settings on record: u-937.
For series [2], the system named is PBMC. The series can be described thus: Antiinflammatory activity in human PBMC assessed as inhibition of phytohemagglutininin-induced IL2 release after 24 hrs by FACS Array analysis. The series is classed as functional, cell-based. On the technique in general: In flow cytometry, cells or beads pass a laser one at a time.
For series [3], the system named is PBMC. The series can be described thus: Antiinflammatory activity in human PBMC assessed as inhibition of LPS-induced TNFalpha release in after 24 hrs by FACS Array analysis. The series is classed as functional, cell-based.
Series [4] relates to PBMC. The series can be described thus: Antiinflammatory activity in human PBMC assessed as inhibition of IL1-beta release by FACSArray analysis. The series is classed as functional, cell-based.
In series [5] the test system is PBMC. The series can be described thus: Antiinflammatory activity in human PBMC assessed as inhibition of phytohemagglutininin-induced IL10 release after 48 hrs by FACS Array analysis. The series is classed as functional, cell-based.
For series [6], the system named is PBMC. The series can be described thus: Antiinflammatory activity in human PBMC assessed as inhibition of phytohemagglutininin-induced IFN-gamma release after 24 hrs by FACSArray analysis. The series is classed as functional, cell-based.
Series [7] has as its system PBMC. The series can be described thus: Antiinflammatory activity in human PBMC assessed as inhibition of phytohemagglutininin-induced IL5 release after 48 hrs by FACS Array analysis. The series is classed as functional, cell-based.
In series [8] the test system is PBMC. The series is described as follows: Antiinflammatory activity in human PBMC assessed as inhibition of IL4 release by FACS Array analysis. The series is classed as functional, cell-based.
Series [9] deals with L929. The series is described as follows: Cytotoxicity against mouse L929 cells up to 100 uM. The series is classed as cell-based.
In series [10] the target is Dual specificity calcium/calmodulin-dependent 3',5'-cyclic nucleotide phosphodiesterase 1A (Homo sapiens, UniProt P54750). The series can be described thus: Inhibition of human recombinant PDE1A3 expressed in baculovirus-infected insect Sf9 cells by modified two-step method. In outline:
(§1)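 Human recombinant enzymes from a baculoviral expression system, tested in a modified two-step PDE assay as part of a PDE1–11 isozyme panel. IC50 values were calculated from the means of three experiments.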

Series [11] deals with Phosphodiesterase 8 (Homo sapiens) (UniProt O95263+O60658). The series can be described thus: Inhibition of human recombinant PDE8 expressed in baculovirus-infected insect Sf9 cells at 10 uM by modified two-step method.
Phosphodiesterase 8 (Homo sapiens), sequence (O60658 whole entry, looked up): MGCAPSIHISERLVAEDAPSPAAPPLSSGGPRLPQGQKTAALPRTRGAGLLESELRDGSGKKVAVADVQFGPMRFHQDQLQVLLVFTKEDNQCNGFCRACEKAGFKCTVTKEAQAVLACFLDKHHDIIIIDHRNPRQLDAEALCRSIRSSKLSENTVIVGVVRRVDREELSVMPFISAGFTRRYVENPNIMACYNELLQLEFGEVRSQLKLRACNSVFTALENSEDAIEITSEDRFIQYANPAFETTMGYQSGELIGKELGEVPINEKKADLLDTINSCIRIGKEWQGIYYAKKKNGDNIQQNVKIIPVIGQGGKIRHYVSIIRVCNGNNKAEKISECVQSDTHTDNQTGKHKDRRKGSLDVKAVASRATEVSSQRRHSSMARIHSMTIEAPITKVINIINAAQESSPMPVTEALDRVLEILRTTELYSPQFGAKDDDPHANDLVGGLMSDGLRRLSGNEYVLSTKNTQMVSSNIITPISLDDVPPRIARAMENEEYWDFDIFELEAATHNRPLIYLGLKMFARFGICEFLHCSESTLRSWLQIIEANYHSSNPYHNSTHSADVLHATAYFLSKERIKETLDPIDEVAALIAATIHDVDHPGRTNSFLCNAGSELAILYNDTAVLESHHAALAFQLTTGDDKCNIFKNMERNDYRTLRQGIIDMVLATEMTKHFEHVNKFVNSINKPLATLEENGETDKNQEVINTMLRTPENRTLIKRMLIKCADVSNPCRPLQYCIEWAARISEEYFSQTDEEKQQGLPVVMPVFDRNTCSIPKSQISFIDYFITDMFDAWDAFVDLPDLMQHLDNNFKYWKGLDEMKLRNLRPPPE
Phosphodiesterase 8 (Homo sapiens), sequence (O95263 whole entry, looked up): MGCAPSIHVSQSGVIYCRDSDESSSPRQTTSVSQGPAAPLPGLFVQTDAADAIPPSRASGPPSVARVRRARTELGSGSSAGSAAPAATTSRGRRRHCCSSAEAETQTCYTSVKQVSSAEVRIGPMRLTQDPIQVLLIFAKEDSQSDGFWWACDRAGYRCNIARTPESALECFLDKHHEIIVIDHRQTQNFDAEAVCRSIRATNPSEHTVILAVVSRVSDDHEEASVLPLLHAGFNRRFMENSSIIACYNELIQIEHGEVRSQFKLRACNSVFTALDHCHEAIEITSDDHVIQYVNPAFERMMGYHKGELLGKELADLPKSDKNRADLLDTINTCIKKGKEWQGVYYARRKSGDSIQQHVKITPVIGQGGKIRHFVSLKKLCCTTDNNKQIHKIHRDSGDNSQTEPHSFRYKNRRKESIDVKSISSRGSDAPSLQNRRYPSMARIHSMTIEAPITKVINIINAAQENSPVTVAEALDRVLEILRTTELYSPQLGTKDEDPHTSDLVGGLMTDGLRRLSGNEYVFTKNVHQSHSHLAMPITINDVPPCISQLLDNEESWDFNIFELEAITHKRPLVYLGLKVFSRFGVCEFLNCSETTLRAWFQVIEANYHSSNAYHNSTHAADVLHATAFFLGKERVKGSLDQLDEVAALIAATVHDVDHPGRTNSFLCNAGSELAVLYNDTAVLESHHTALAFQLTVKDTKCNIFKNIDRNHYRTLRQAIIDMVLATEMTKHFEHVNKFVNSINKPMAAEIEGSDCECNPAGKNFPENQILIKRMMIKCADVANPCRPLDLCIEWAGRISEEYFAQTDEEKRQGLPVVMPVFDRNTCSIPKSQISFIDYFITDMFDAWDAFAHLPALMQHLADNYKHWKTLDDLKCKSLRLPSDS
The subject of series [12] is Mus musculus. The series is described as follows: Antiinflammatory activity in mouse ear edema model assessed as inhibition of PMA-induced ear edema at 1 mg/ear administered 2 times 30 mins before and 15 mins after PMA challenge measured after 6 hrs of PMA application relative to control. The series is classed as functional.
In series [13] the target is cGMP-dependent 3',5'-cyclic phosphodiesterase (Homo sapiens) (UniProt O00408). The series can be described thus: Inhibition of human recombinant PDE2 expressed in baculovirus-infected insect Sf9 cells at 10 uM by modified two-step method.
cGMP-dependent 3',5'-cyclic phosphodiesterase (Homo sapiens), sequence (O00408 whole entry): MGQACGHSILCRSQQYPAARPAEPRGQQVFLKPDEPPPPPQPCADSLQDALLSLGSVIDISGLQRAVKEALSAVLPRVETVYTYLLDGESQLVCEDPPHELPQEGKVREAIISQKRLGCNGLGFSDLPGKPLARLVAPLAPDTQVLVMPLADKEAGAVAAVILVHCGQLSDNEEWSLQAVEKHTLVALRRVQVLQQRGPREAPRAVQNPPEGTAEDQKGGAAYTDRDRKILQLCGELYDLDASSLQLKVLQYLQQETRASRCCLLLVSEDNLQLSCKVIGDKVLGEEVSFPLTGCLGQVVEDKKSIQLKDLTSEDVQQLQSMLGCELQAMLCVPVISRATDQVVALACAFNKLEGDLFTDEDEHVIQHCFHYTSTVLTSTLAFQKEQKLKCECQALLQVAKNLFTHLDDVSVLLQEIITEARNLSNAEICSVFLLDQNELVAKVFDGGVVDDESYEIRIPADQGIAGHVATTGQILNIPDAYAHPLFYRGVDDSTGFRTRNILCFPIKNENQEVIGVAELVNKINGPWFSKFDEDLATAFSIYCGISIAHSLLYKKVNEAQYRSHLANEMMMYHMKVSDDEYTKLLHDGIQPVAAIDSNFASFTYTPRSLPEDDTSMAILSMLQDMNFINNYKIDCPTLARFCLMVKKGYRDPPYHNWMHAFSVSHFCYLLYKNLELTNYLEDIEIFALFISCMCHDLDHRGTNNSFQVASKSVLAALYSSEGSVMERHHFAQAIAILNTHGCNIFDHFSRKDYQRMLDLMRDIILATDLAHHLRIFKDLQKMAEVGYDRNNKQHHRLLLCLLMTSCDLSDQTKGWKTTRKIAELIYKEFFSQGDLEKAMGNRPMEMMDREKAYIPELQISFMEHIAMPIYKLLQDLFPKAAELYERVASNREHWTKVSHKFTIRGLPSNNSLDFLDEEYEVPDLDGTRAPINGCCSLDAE
The target of series [14] is High affinity cGMP-specific 3',5'-cyclic phosphodiesterase 9A (Homo sapiens) (UniProt O76083). The series can be described thus: Inhibition of human recombinant PDE9 expressed in baculovirus-infected insect Sf9 cells at 10 uM by modified two-step method.
Series [15] has as its target cGMP-specific 3',5'-cyclic phosphodiesterase (Homo sapiens) (UniProt O76074). The series is described as follows: Inhibition of human recombinant PDE5 expressed in baculovirus-infected insect Sf9 cells at 10 uM by modified two-step method.
The target in series [16] is Phosphodiesterase 6 (Homo sapiens) (UniProt Q13956+P18545+P35913+O43924+P16499+P51160). The series is described as follows: Inhibition of human recombinant PDE6 expressed in baculovirus-infected insect Sf9 cells at 10 uM by modified two-step method.
Series [17] has as its target T1, Phosphodiesterase 4. The series is described as follows: Inhibition of human recombinant PDE4 catalytic domain expressed in baculovirus-infected insect Sf9 cells by modified two-step method.
The target in series [18] is cAMP and cAMP-inhibited cGMP 3',5'-cyclic phosphodiesterase 10A (Homo sapiens) (UniProt Q9Y233). The series can be described thus: Inhibition of human recombinant PDE10 expressed in baculovirus-infected insect Sf9 cells at 10 uM by modified two-step method.
Series [19] deals with Phosphodiesterase 3 (Homo sapiens, UniProt Q14432+Q13370). The series can be described thus: Inhibition of human recombinant PDE3 catalytic domain expressed in baculovirus-infected insect Sf9 cells by modified two-step method. The method in brief:
as §1

For series [20], the target named is Dual 3',5'-cyclic-AMP and -GMP phosphodiesterase 11A (Homo sapiens) (UniProt Q9HCR9). The series can be described thus: Inhibition of human recombinant PDE11 expressed in baculovirus-infected insect Sf9 cells at 10 uM by modified two-step method.
Dual 3',5'-cyclic-AMP and -GMP phosphodiesterase 11A (Homo sapiens), sequence (Q9HCR9 whole entry, looked up): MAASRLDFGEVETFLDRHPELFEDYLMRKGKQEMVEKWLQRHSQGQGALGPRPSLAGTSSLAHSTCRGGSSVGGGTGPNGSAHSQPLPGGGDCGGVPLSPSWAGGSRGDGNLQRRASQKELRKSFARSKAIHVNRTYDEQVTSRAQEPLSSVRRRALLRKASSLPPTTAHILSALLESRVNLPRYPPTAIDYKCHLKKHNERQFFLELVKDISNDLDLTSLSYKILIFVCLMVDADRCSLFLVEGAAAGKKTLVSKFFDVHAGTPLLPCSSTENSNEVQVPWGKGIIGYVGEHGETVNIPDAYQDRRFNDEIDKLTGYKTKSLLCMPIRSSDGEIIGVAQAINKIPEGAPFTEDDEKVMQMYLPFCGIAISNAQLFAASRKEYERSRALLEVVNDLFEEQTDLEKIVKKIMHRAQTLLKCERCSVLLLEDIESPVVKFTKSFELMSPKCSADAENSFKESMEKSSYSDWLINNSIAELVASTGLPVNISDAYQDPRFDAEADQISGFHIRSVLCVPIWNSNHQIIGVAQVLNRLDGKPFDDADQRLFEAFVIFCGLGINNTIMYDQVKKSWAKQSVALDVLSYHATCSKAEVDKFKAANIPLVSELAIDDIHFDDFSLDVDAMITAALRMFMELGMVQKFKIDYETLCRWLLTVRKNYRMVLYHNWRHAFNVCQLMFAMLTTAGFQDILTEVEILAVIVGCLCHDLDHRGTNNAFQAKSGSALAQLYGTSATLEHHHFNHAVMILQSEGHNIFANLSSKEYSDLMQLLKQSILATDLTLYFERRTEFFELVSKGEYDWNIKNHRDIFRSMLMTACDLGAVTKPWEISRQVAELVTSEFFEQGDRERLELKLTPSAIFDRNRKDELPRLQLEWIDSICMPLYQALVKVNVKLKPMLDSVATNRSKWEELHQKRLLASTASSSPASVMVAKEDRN
For series [21], the target named is High affinity 3',5'-cyclic-AMP phosphodiesterase 7A (Homo sapiens, UniProt Q13946). The series is described as follows: Inhibition of human recombinant PDE7A1 expressed in baculovirus-infected insect Sf9 cells by modified two-step method. In outline:
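PDE7A1 was a human recombinant enzyme from a baculoviral expression system, tested in a modified two-step assay. Its substrate concentration was reduced compared with the other panel isozymes. IC50 values were calculated from the means of three experiments.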

For series [22], the system named is Mus musculus. The series is described as follows: Antiinflammatory activity in mouse ear edema model assessed as inhibition of PMA-induced ear edema at 3 mg/ear administered 2 times 30 mins before and 15 mins after PMA challenge measured after 6 hrs of PMA application relative to control. The series is classed as functional.

Molecules are shown by their SMILES. Active and inactive are the calls of the source. The rule behind the calls is not given here. Bounds are passed on as bounds.

Dual specificity calcium/calmodulin-dependent 3',5'-cyclic nucleotide phosphodiesterase 1A, sequence (P54750 whole entry): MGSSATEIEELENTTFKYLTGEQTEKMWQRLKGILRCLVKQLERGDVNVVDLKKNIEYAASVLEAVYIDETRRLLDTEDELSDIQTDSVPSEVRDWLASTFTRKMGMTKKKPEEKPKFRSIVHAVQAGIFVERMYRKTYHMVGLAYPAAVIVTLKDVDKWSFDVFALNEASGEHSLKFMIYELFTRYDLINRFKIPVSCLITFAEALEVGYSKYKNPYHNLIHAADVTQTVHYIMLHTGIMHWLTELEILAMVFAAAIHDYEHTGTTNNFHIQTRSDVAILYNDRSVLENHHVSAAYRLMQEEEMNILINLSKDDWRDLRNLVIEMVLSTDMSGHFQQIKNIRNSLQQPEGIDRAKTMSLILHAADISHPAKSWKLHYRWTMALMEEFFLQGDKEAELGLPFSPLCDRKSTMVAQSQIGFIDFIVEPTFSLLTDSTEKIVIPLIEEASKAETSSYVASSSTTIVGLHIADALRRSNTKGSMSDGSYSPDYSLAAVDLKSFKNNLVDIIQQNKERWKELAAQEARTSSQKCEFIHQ
High affinity 3',5'-cyclic-AMP phosphodiesterase 7A, sequence (Q13946 whole entry): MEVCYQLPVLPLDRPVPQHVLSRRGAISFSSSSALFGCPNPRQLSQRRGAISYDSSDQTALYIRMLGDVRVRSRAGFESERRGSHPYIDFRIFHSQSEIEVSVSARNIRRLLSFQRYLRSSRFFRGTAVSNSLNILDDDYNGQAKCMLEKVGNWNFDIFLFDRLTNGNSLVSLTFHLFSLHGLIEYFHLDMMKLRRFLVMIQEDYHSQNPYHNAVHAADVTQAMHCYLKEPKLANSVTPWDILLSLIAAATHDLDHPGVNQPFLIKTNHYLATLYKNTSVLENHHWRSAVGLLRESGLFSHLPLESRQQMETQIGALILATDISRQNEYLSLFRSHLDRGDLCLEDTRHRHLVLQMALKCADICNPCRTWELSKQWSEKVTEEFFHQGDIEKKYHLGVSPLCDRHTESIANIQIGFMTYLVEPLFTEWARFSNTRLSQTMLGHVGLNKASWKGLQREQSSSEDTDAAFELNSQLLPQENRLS

As for `COc1ccc(Oc2ccc3c(c2)COB3O)cc1`, the IC50 in [1] was 2.7 µM.

Regarding `N#Cc1cccc(Oc2ccc3c(c2)COB3O)c1`, the half-inhibitory concentration (IC50) in series [1] was 4.4 µM.

As for `O=C(c1ccc(Oc2ccc3c(c2)COB3O)cc1)N1CCOCC1`, in series [1], the IC50 turned out to be 0.57 µM.

`N#Cc1ccc(Oc2ccc3c(c2)B(O)OC3)cc1`: the IC50 is > 10 µM in series [2]; > 10 µM in series [3]; > 10 µM in series [5]; > 10 µM in [6]; > 10 µM in series [7]; > 30 µM in series [1]. The inhibition result in series [4] and in [8] was “inactive” in each case. Further, in series [9], the Activity result is on record as “Non-toxic”.

For the molecule `N#Cc1ccccc1Oc1ccc2c(c1)COB2O`, in series [1], the IC50 came to 3.7 µM.

As for `OB1OCc2cc(Oc3ccc(Cl)cc3)ccc21`, the IC50 in [1] worked out at 1.3 µM.

Regarding `COCc1nc2c([nH]1)c(=O)n(C)c(=O)n2CC(C)C`, the IC50 in series [10] is 10 µM.

In the case of `N#Cc1ccc(Oc2ccc3c(c2)COB3O)cc1` [CRISABOROLE], the inhibition entry in series [11], in [4], in series [13], in series [14], in series [15] and in series [16] was “inactive” each time. For the same molecule, the inhibition entry in [18], in series [8] and in series [20] was “inactive” in each case. Besides, the 50% inhibitory concentration (IC50) in series [2] is 0.61 µM; in series [3], 0.54 µM; in series [5], 5.3 µM; in series [17] it was 0.11 µM; in [6] it was 0.83 µM; in series [10] it was 6.1 µM. Also, the concentration for half-maximal inhibition (IC50) in series [19] is 6.4 µM; in series [7] it was 2.4 µM; in series [1], 0.49 µM. Moreover, the “inhibition (INH)” value in series [12] was 78%. Besides, the Activity result in series [9] is given as “Non-toxic”.

For `CN1CCN(S(=O)(=O)c2ccc(Oc3ccc4c(c3)COB4O)cc2)CC1`, the half-maximal inhibitory concentration (IC50) in [1] was > 30 µM.

As for `OB1OCc2cc(Oc3ccccc3)ccc21`, the IC50 in [1] worked out at 6.8 µM.

For the molecule `Cc1ccc(Oc2ccc3c(c2)COB3O)cc1`, the IC50 in series [1] was 2 µM.

Regarding `OB1OCc2cc(Oc3ccc(F)cc3)ccc21`, the IC50 in [1] stood at 7.7 µM.

Consider `O=C(O)c1ccc(Oc2ccc3c(c2)COB3O)cc1`, for which the IC50 in series [2] is > 10 µM; in [3], > 10 µM; in series [5] it was > 10 µM; in [6], > 10 µM; in series [7] it was > 10 µM; in series [1], 6.4 µM. The inhibition entry in series [4] and in series [8] was “inactive” each time. Further, the Activity result in series [9] was “Non-toxic”.

Take `OB1OCc2cc(Oc3ccc(C(F)(F)F)cc3)ccc21`: the concentration for half-maximal inhibition (IC50) in series [1] was 0.45 µM.

For the molecule `Cc1ccc([N+](=O)[O-])cc1S(=O)(=O)N(C)C`, in [21], the IC50 turned out to be 2.2 µM.

As for `COc1ccc(C2CNC(=O)C2)cc1OC1CCCC1` (stereo not drawn) [ROLIPRAM], the IC50 in series [2] worked out at 0.23 µM; in series [3], 0.16 µM; in series [5], 0.88 µM; in [6] it was 0.23 µM; in [7], 0.5 µM. For the same molecule, the “inhibition (INH)” value in series [12] was determined as 6%; in series [22], 53%.

On to `N#Cc1ccc(Oc2cccc3c2B(O)OC3)cc1`, for which the 50% inhibitory concentration (IC50) in [1] is > 30 µM.

As to `CCN(CC)S(=O)(=O)c1ccc(Oc2ccc3c(c2)COB3O)cc1`, the IC50 in [1] is 3.4 µM.

For the molecule `CCN(CC)C(=O)c1ccc(Oc2ccc3c(c2)COB3O)cc1`, the IC50 in series [1] was 1.5 µM.

As for `C[C@@H]1C[C@H]2[C@@H]3CCC4=CC(=O)C=C[C@]4(C)[C@@]3(F)[C@@H](O)C[C@]2(C)[C@@]1(O)C(=O)CO` [DEXAMETHASONE], the “inhibition (INH)” value in [12] was determined as 72%.

In the case of `O=C1CCc2cc(OCCCCc3nnnn3C3CCCCC3)ccc2N1` [CILOSTAZOL], the 50% inhibitory concentration (IC50) in [19] is 0.84 µM.

In the case of `N#Cc1ccc(Oc2cccc3c2COB3O)cc1`, in series [1], the half-maximal inhibitory concentration (IC50) is 6 µM.
